Measurements from ChEMBL document CHEMBL1255338, “Differential effects of quinoline antimalarials on endocytosis in Plasmodium falciparum” (2008).
Calls of active or inactive are those of the source. The calls are words filed in the database; no cut-off is given here.

Assays:
Plasmodium falciparum [1] = assay: Antimalarial activity against Plasmodium falciparum 3D7 infected in erythrocyte assessed as increase in vesicle content after 8 hrs by immunofluorescence microscopy; assay type: functional, organism-based
How it was run: (§1)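 Cultures left untreated or given quinoline for 8 h, then parasites freed by saponin lysis, fixed on polylysine-coated coverslips with paraformaldehyde and glutaraldehyde, permeabilized in Triton X-100, and stained with rabbit anti-Hb antiserum and TRITC-conjugated goat anti-rabbit antibody. Hb transport vesicles counted by fluorescence microscopy in 100 randomly chosen parasites per sample; mean per parasite ± SEM.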

Plasmodium falciparum [2] = assay: Antimalarial activity against early trophozoite-stage Plasmodium falciparum 3D7 infected in erythrocyte assessed as reduction in parasite hemoglobin content at 5 times IC50 after 8 hrs in presence of 40 uM protease inhibitor E64; assay type: functional, organism-based
Plasmodium falciparum [3] = assay: Antimalarial activity against schizont-stage Plasmodium falciparum 3D7 infected in erythrocyte assessed as inhibition of horseradish peroxidase(HRP) uptake after 10 hrs by colorimetric peroxidase assay; assay type: functional, organism-based
How it was run: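 Erythrocytes preloaded with HRP by hypotonic lysis, then infected by incubation with enriched schizont-infected cells. Parasites exposed to quinolines for 10 h, released with saponin, washed, and lysed in Triton X-100. HRP measured colorimetrically with O-phenylenediamine at 450 nm. Significance vs control taken at P < 0.05.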

Plasmodium falciparum [4] = assay: Antimalarial activity against early trophozoite-stage Plasmodium falciparum 3D7 infected in erythrocyte assessed as reduction in parasite hemoglobin content at 5 times IC50 after 8 hrs in presence of 40 uM protease inhibitor ALLN; assay type: functional, organism-based
Plasmodium falciparum [5] = assay: Antimalarial activity against early trophozoite-stage Plasmodium falciparum 3D7 infected in erythrocyte assessed as reduction in parasite hemoglobin content at 5 times IC50 after 8 hrs; assay type: functional
Plasmodium falciparum [6] = assay: Antimalarial activity against Plasmodium falciparum 3D7 infected in erythrocyte assessed as reduction in endocytic vesicle content after 8 hrs by immunofluorescence microscopy; assay type: functional, organism-based; how it was run: as §1

Compound	inhibition (Plasmodium falciparum [1])	inhibition (Plasmodium falciparum [2])	inhibition (Plasmodium falciparum [3])	inhibition (Plasmodium falciparum [4])	inhibition (Plasmodium falciparum [5])	inhibition (Plasmodium falciparum [6])	inhibition (INH) (Plasmodium falciparum [5]) [%]
CCN(CC)Cc1cc(Nc2ccnc3cc(Cl)ccc23)ccc1O	Active	inactive	inactive	inactive	inactive	–	–
C=C[C@H]1CN2CC[C@H]1C[C@H]2[C@H](O)c1ccnc2ccc(OC)cc12 [QUININE]	–	Active	Active	Active	–	Active	84
CCCCN(CCCC)CCC(O)c1cc2c(Cl)cc(Cl)cc2c2cc(C(F)(F)F)ccc12 (stereo not given) [HALOFANTRINE]	–	Active	Active	Active	–	Active	64
CCN(CC)CCCC(C)Nc1ccnc2cc(Cl)ccc12 (stereo not given)	Active	inactive	inactive	inactive	inactive	–	–
OC(c1cc(C(F)(F)F)nc2c(C(F)(F)F)cccc12)C1CCCCN1 (stereo not given) [MEFLOQUINE]	–	inactive	Active	inactive	–	Active	83
